Experimental data reported in ChEMBL document CHEMBL4177701, “A novel series of enoyl reductase inhibitors targeting the ESKAPE pathogens, Staphylococcus aureus and Acinetobacter baumannii” (Bioorg Med Chem, 2018).
In brackets after ≈: the same amount, converted by molar mass. Activity calls are given as the source filed them. The calls are words filed in the database; no cut-off is given here.

What was measured:
[1] = Solubility of the compound; format: physicochemical
[2] = Competitive inhibition of Acinetobacter baumannii 2208 ATCC 19606 FabI using crotonyl-CoA as substrate in presence of NADPH/NADH after 10 mins by fluorescence assay; parameters: species or system Acinetobacter baumannii ATCC 19606 = CIP 70.34 = JCM 6841
HepG2 [3] = test: Cytotoxicity against human HepG2 cells assessed as reduction in cell viability after 24 hrs in presence of 10% FBS by MTT assay; format: cell-based; settings: HepG2, 24 h
Summary of the method: (§1)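 HepG2 cells in EMEM with either 10% FBS or 0.5% FBS plus 10% Cell-Ess serum replacement. Seeded at 25,000 cells/well and incubated overnight at 37 °C, 5% CO2. Treated 24 h at 100–3 μg/mL, with matched DMSO controls. MTT added for 2 h, formazan extracted in DMSO, absorbance read at 570 nm. Run in duplicate; IC50 taken from the viability plot against the DMSO control.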

Escherichia coli [4] = test: Antibacterial activity against Escherichia coli BW25113 mutant by microbroth dilution method; format: functional
Summary of the method: (§2)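 Broth microdilution MIC; reported value is mean of at least two runs, within two-fold experimental uncertainty.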

Staphylococcus aureus [5] = test: Antibacterial activity against Staphylococcus aureus Newman by microbroth dilution method; format: functional
Summary of the method: (§3)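 Microbroth dilution MIC; each value is the mean of at least two runs, within two-fold experimental uncertainty.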

[6] = target: T1, Enoyl-[acyl-carrier-protein] reductase [NADPH] FabI (Staphylococcus aureus) (UniProt Q6GI75); test: Binding affinity to Staphylococcus aureus subsp. aureus Rosenbach ATCC 43300 FabI by SPR assay
T1 sequence (whole entry): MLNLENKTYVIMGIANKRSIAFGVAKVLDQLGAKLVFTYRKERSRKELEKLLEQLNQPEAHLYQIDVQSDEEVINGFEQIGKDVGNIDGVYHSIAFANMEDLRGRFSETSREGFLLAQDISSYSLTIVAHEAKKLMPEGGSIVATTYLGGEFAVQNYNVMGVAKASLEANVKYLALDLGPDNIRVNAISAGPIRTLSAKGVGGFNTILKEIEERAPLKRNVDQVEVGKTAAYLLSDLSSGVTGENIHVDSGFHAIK

Staphylococcus aureus [7] = test: Selectivity ratio of MIC for Staphylococcus aureus RN4220 over-expressing FabI to MIC for Staphylococcus aureus RN4220; format: functional
Acinetobacter baumannii [8] = test: Synergistic antibacterial activity against MDR Acinetobacter baumannii ATCC BAA-1605 assessed as fractional inhibitory concentration in presence of colistin by checkerboard method; format: functional
[9] = target: T2, Enoyl-[acyl-carrier-protein] reductase [NADPH] FabI (Staphylococcus aureus, UniProt Q6GI75); test: Competitive inhibition of Staphylococcus aureus subsp. aureus Rosenbach ATCC 43300 FabI using crotonyl-CoA as substrate in presence of NADPH/NADH after 10 mins by fluorescence assay
T2 sequence (Q6GI75 whole entry): T1 sequence (whole entry)

HepG2 [10] = test: Cytotoxicity against human HepG2 cells assessed as reduction in cell viability after 24 hrs in presence of 0.5% FBS by MTT assay; format: cell-based; settings: HepG2, 24 h; summary of the method: as §1
Acinetobacter baumannii [11] = test: Synergistic antibacterial activity against MDR Acinetobacter baumannii ATCC BAA-1605 in presence of colistin by checkerboard method; format: functional
Summary of the method: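 Checkerboard broth dilution in tryptic soy broth. Colistin 4 to 0.03 μg/mL against analog 100 to 0.19 μg/mL, crossed. Clear wells scored. ΣFIC = C/MIC(compound) + C/MIC(partner); <0.5 synergy, 0.5–2 indifference, >2 antagonism.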

Acinetobacter baumannii [12] = test: Synergistic antibacterial activity against MDR Acinetobacter baumannii ATCC BAA-1605 assessed as colistin MIC by checkerboard method; format: functional
[13] = Inhibition of Acinetobacter baumannii 2208 ATCC 19606 FabI using crotonyl-CoA as substrate in presence of NADPH/NADH after 10 mins by fluorescence assay; parameters: species or system Acinetobacter baumannii ATCC 19606 = CIP 70.34 = JCM 6841
Summary of the method: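 AbFabI, 200 nM, in 50 mM MES/100 mM NaCl with 200 μM NADH, 0.1 mg/mL BSA and 0.01% triton. Reaction started with 300 μM crotonyl-CoA. NADH fluorescence read at 340/460 nm. Compounds tested at 0.4 nM–200 μM. Initial 10-min slopes were compared with a DMSO no-compound control. At least two independent experiments, each in duplicate; two-fold uncertainty.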

Staphylococcus aureus [14] = test: Antibacterial activity against Staphylococcus aureus RN4220 over-expressing FabI by microbroth dilution method; format: functional; summary of the method: as §2
Acinetobacter baumannii [15] = test: Synergistic antibacterial activity against Acinetobacter baumannii 2208 ATCC 19606 in presence of colistin by checkerboard method; format: functional; settings: ATCC 19606 = CIP 70.34 = JCM 6841 2208
Acinetobacter baumannii [16] = test: Synergistic antibacterial activity against MDR Acinetobacter baumannii ATCC BAA-1605 assessed as fold reduction in colistin MIC by checkerboard method; format: functional
Acinetobacter baumannii [17] = test: Antibacterial activity against Acinetobacter baumannii 2208 ATCC 19606 by microbroth dilution method; format: functional; settings: ATCC 19606 = CIP 70.34 = JCM 6841 2208; summary of the method: as §3
Acinetobacter baumannii [18] = test: Synergistic antibacterial activity against Acinetobacter baumannii 2208 ATCC 19606 assessed as fractional inhibitory concentration in presence of colistin by checkerboard method; format: functional, ATCC 19606 = CIP 70.34 = JCM 6841 2208
[19] = test system: Acinetobacter baumannii ATCC 19606 = CIP 70.34 = JCM 6841; test: Binding affinity to Acinetobacter baumannii 2208 ATCC 19606 FabI by SPR assay
Acinetobacter baumannii [20] = test: Synergistic antibacterial activity against Acinetobacter baumannii 2208 ATCC 19606 assessed as colistin MIC by checkerboard method; format: functional; settings: ATCC 19606 = CIP 70.34 = JCM 6841 2208
Acinetobacter baumannii [21] = test: Synergistic antibacterial activity against Acinetobacter baumannii 2208 ATCC 19606 in presence of polymixin B by checkerboard method; format: functional; settings: ATCC 19606 = CIP 70.34 = JCM 6841 2208
Acinetobacter baumannii [22] = test: Synergistic antibacterial activity against Acinetobacter baumannii 2208 ATCC 19606 assessed as fractional inhibitory concentration in presence of polymixin B by checkerboard method; format: functional, ATCC 19606 = CIP 70.34 = JCM 6841 2208
Acinetobacter baumannii [23] = test: Synergistic antibacterial activity against Acinetobacter baumannii 2208 ATCC 19606 assessed as polymixin B MIC by checkerboard method; format: functional; settings: ATCC 19606 = CIP 70.34 = JCM 6841 2208
Escherichia coli [24] = test: Antibacterial activity against Escherichia coli BW25113 harboring TolC deletion mutant by microbroth dilution method; format: functional; summary of the method: as §2
Staphylococcus aureus [25] = test: Antibacterial activity against methicillin-resistant Staphylococcus aureus subsp. aureus Rosenbach ATCC 43300 by microbroth dilution method; format: functional; summary of the method: as §2
[26] = Selectivity index, ratio for IC50 for human HepG2 cells to MIC for Staphylococcus aureus RN4220; format: toxicity; settings: read-out: Selectivity Index
[27] = Selectivity index, ratio for IC50 for human HepG2 cells to MIC for Staphylococcus aureus RN4220 over-expressing FabI; format: toxicity
[28] = Selectivity index, ratio for IC50 for human HepG2 cells to MIC for methicillin-resistant Staphylococcus aureus subsp. aureus Rosenbach ATCC 43300; format: toxicity
[29] = Protein binding in human serum; format: ADME, cell-free; settings: read-out: PB (converted)
[30] = Protein binding in rat serum; format: ADME, cell-free; settings: read-out: PB (converted)
[31] = Protein binding in mouse serum; format: ADME, cell-free; settings: read-out: PB (converted)
[32] = Protein binding in dog serum; format: ADME, cell-free, Canis lupus familiaris; settings: read-out: PB (converted)

| SMILES | Ki [2] [µM] | IC50 (HepG2 [3]) [µg/mL] | MIC (Staphylococcus aureus [5]) [µM] | Activity [6] | Selectivity ratio (Staphylococcus aureus [7]) | FIC (Acinetobacter baumannii [8]) | Ki [9] [µM] | IC50 (HepG2 [10]) [µg/mL] | MIC (Acinetobacter baumannii [11]) [µg/mL] | MIC (Acinetobacter baumannii [12]) [µg/mL] | IC50 [13] [µM] | MIC (Staphylococcus aureus [14]) [µg/mL] | MIC (Acinetobacter baumannii [15]) [µg/mL] | fold change (FC) (Acinetobacter baumannii [16]) | MIC (Acinetobacter baumannii [17]) [µg/mL] | FIC (Acinetobacter baumannii [18]) | Activity [19] | MIC (Acinetobacter baumannii [20]) [µg/mL] | MIC (Acinetobacter baumannii [21]) [µg/mL] | FIC (Acinetobacter baumannii [22]) | further results |
| --- | --- | --- | --- | --- | --- | --- | --- | --- | --- | --- | --- | --- | --- | --- | --- | --- | --- | --- | --- | --- | --- |
| O=C(Cc1ccccc1)N1CCC(c2ccccc2)C1 (configuration not stated) | – | – | – | – | – | – | – | – | – | – | – | – | – | – | – | – | – | – | – | – | solubility [1]: Insoluble |
| COc1ccccc1C1CCN(C(=O)Cc2ccccc2Cl)C1 (racemic) | 1.8 | 75 | 75.8 (≈ 25 µg/mL) | Active | 4 | 0.25 | 0.2 | 39 | 25 | 0.39 | 3.6 | 50 (≈ 152 µM) | 12.5 | 10 | > 200 | 0.19 | Active | 0.39 | – | – | MIC (Escherichia coli [4]): > 200 µg/mL |
| O=C(Cc1ccccc1Cl)N1CCC(c2ccccc2)C1 (racemic) | 1.6 | 79 | 41.7 (≈ 12.5 µg/mL) | Active | 4 | 0.25 | 4 | 55 | 25 | 0.78 | 3.1 | – | 12.5 | 10 | > 200 | 0.31 | Active | 0.39 | 50 | 0.28 | MIC (Acinetobacter baumannii [23]): 3.75 µg/mL |
| O=C(Cc1ccccc1Cl)N1CCC(c2ccc3c(c2)OCO3)C1 (racemic) | 3.9 | 64 | 18.2 (≈ 6.26 µg/mL) | Active | >4 | 0.31 | 0.9 | 46 | 12.5 | 0.78 | 7.8 | > 200 | 6.25 | 10 | > 200 | 0.28 | Active | 0.78 | – | – | MIC (Escherichia coli [24]): 25 µg/mL (≈ 72.7 µM); MIC (Staphylococcus aureus [25]): 25 µg/mL (≈ 72.7 µM) |
| COc1ccccc1C1CCN(C(=O)/C=C/c2ccc(NC(C)=O)nc2)C1 (racemic) | 0.2 | 219 | 34.2 (≈ 12.5 µg/mL) | Active | 4 | 0.31 | 1.3 | 138 | 12.5 | 0.78 | 0.42 | – | 25 | 10 | > 200 | – | Active | 0.39 | 50 | 0.37 | Selectivity ratio [26]: > 10; MIC (Escherichia coli [24]): 0.75 µg/mL (≈ 2.05 µM); Selectivity ratio [27]: 4.4; MIC (Acinetobacter baumannii [23]): 15 µg/mL; Selectivity ratio [28]: 8.8 |
| Cc1c(CN(C)C(=O)/C=C/c2cnc3c(c2)CCC(=O)N3)oc2ccccc12 [AFN-1252] | – | – | – | – | – | – | – | – | – | – | – | – | – | – | – | – | – | – | – | – | fraction unbound [29]: 0.05; fraction unbound [30]: 0.05; fraction unbound [31]: 0.05; fraction unbound [32]: 0.05 |
